Results as given in ChEMBL document CHEMBL1145054, “Enantioselective syntheses and cytotoxicity of N,O-nucleosides” (J Med Chem, 2003).

Assays:
[1] = test system: HL-60; test: Cytotoxic concentration required to cause 50% toxicity in HL-60 cell lines at 24 hours; format: functional; conditions: Homo sapiens, HL-60, 24 h
Procedure, shortened: (§1)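 Cells were exposed under optimal culture conditions to 8–512 μM test agent or to control medium for the stated time. Viability was scored by trypan blue exclusion. CC50 is the concentration causing 50% toxicity, determined from two or more experiments.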

[2] = test system: HL-60; test: Cytotoxic concentration required to cause 50% toxicity in HL-60 cell lines at 48 hours; format: functional; conditions: Homo sapiens, HL-60, 48 h; procedure, shortened: as §1
[3] = test system: HL-60; test: Apoptotic concentration required to cause apoptosis in 50% of HL-60 cell lines at 24 hours; format: functional, cell-based; conditions: Homo sapiens, HL-60, 24 h
Procedure, shortened: (§2)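 Cells were exposed under optimal culture conditions to 8–512 μM test agent or to control medium for the stated time. They were then stained with acridine orange, and over 600 cells were counted by fluorescence microscopy. Cells counted as apoptotic had uniformly stained nuclei with chromatin condensation and nuclear fragmentation. AC50 is the concentration giving 50% apoptosis, determined from two or more experiments.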

[4] = test system: HL-60; test: Apoptotic concentration required to cause apoptosis in 50% of HL-60 cell lines at 48 hours; format: functional, cell-based; conditions: Homo sapiens, HL-60, 48 h; procedure, shortened: as §2
[5] = test system: MOLT-3; test: Apoptotic concentration required to cause apoptosis in 50% of Molt-3 cell lines at 24 hours; format: functional, cell-based; conditions: Homo sapiens, MOLT-3, 24 h; procedure, shortened: as §2
[6] = test system: MOLT-3; test: Apoptotic concentration required to cause apoptosis in 50% of Molt-3 cell lines at 48 hours; format: functional, cell-based; conditions: Homo sapiens, MOLT-3, 48 h; procedure, shortened: as §2
[7] = test system: MOLT-3; test: Apoptotic concentration required to cause apoptosis in 50% of Molt-3 cell lines at 72 hours; format: functional, cell-based; conditions: Homo sapiens, MOLT-3, 72 h; procedure, shortened: as §2
[8] = test system: MOLT-3; test: Cytotoxic concentration required to cause 50% toxicity in Molt-3 cell lines at 24 hours; format: functional; conditions: Homo sapiens, MOLT-3, 24 h; procedure, shortened: as §1
[9] = test system: MOLT-3; test: Cytotoxic concentration required to cause 50% toxicity in Molt-3 cell lines at 48 hours; format: functional; conditions: Homo sapiens, MOLT-3, 48 h; procedure, shortened: as §1
[10] = test system: MOLT-3; test: Cytotoxic concentration required to cause 50% toxicity in Molt-3 cell lines at 72 hours; format: functional; conditions: Homo sapiens, MOLT-3, 72 h; procedure, shortened: as §1
[11] = test system: THP-1; test: Apoptotic concentration required to cause apoptosis in 50% of THP-1 cell lines at 24 hours; format: functional, cell-based; conditions: Homo sapiens, THP-1, 24 h; procedure, shortened: as §2
[12] = test system: THP-1; test: Cytotoxic concentration required to cause 50% toxicity in THP-1 cell lines at 24 hours; format: functional; conditions: Homo sapiens, THP-1, 24 h; procedure, shortened: as §1
[13] = test system: U-937; test: Apoptotic concentration required to cause apoptosis in 50% of U-937 cell lines at 24 hours; format: functional, cell-based; conditions: Homo sapiens, U-937, 24 h; procedure, shortened: as §2
[14] = test system: U-937; test: Apoptotic concentration required to cause apoptosis in 50% of U-937 cell lines at 48 hours; format: functional, cell-based; conditions: Homo sapiens, U-937, 48 h; procedure, shortened: as §2
[15] = test system: U-937; test: Apoptotic concentration required to cause apoptosis in 50% of U-937 cell lines at 72 hours; format: functional, cell-based; conditions: Homo sapiens, U-937, 72 h; procedure, shortened: as §2
[16] = test system: U-937; test: Cytotoxic concentration required to cause 50% toxicity in U-937 cell lines at 24 hours; format: functional; conditions: Homo sapiens, U-937, 24 h; procedure, shortened: as §1
[17] = test system: U-937; test: Cytotoxic concentration required to cause 50% toxicity in U-937 cell lines at 48 hours; format: functional; conditions: Homo sapiens, U-937, 48 h; procedure, shortened: as §1
[18] = test system: U-937; test: Cytotoxic concentration required to cause 50% toxicity in U-937 cell lines at 72 hours; format: functional; conditions: Homo sapiens, U-937, 72 h; procedure, shortened: as §1

**Q.** For `O=c1[nH]c(=O)n(C2CCNO2)cc1F` (stereo not drawn), which CC50 [1] is on record?
**A.** > 1000 µM

**Q.** And the CC50 [2]?
**A.** > 1000 µM

**Q.** What about the AC50 [3] of the same compound?
**A.** > 1000 µM

**Q.** And the AC50 [4]?
**A.** > 1000 µM

**Q.** And the AC50 [5]?
**A.** 329 µM

**Q.** What about the AC50 [6] of the same compound?
**A.** 96 µM

**Q.** And the AC50 [7]?
**A.** 13 µM

**Q.** And the CC50 [8]?
**A.** > 1000 µM

**Q.** What about the CC50 [9] of the same compound?
**A.** 806 µM

**Q.** What about the CC50 [10] of the same compound?
**A.** 366 µM

**Q.** And the AC50 [11]?
**A.** > 1000 µM

**Q.** And the CC50 [12]?
**A.** > 1000 µM

**Q.** What about the AC50 [13] of the same compound?
**A.** > 1000 µM

**Q.** And the AC50 [14]?
**A.** 123 µM

**Q.** And the AC50 [15]?
**A.** 3 µM

**Q.** What about the CC50 [16] of the same compound?
**A.** > 1000 µM

**Q.** What about the CC50 [17] of the same compound?
**A.** > 1000 µM

**Q.** And the CC50 [18]?
**A.** 687 µM
